# Test results from ChEMBL document CHEMBL1122854, “Novel bis[1,6-dihydro-6,6-dimethyl-1,3,5-triazine-2,4-diamines] as antitrypanosomal agents” (1985).
# “And” between values parts separate entries of the source, which are not always exact repeats. Identical values can stand only once.
# Assays:
# Mus musculus [1] = test: Antitrypanosomal activity was evaluated against Trypanosoma rhodesiense infections in mice, at dose 6.6 mg/kg administered subcutaneously; Cures; format: functional; settings: route subcutaneous
# Outline: (§1)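 IUR/HA Swiss mice (six weeks old, 30-32 g) infected i.p. with Wellcome CT strain T. rhodesiense. A single subcutaneous dose in peanut oil was given about 2 h after inoculation, with five mice per dose level. Positive control was stilbamidine or 2-hydroxystilbamidine isethionate at 40 mg/kg. Deaths before day 4 were scored toxic, and 30-day survivors cured.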
# [2] = test system: Trypanosoma brucei rhodesiense; test: (§2) Antitrypanosomal activity was evaluated against Trypanosoma rhodesiense infections in mice, at dose 106 mg/kg, administered subcutaneously; format: functional; settings: route subcutaneous; outline: as §1
# [3] = test system: Trypanosoma brucei rhodesiense; test: Antitrypanosomal activity against Trypanosoma rhodesiense infections in mice, 6.6 mg/kg administered subcutaneously; format: functional; settings: route subcutaneous
# Outline: (§3)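 Six-week-old IUR/HA Swiss mice (30-32 g), 5 per dose, infected ip with 0.5 mL of a 1:50 000 dilution of heparinized heart blood from donor mice infected 3 days before (Wellcome CT strain). Single sc dose in peanut oil about 2 h post-inoculation. Deaths before day 4 counted toxic. ΔMST versus untreated controls; survivors at 30 days counted cured.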
# Mus musculus [4] = test: (§4) Antitrypanosomal activity was evaluated against Trypanosoma rhodesiense infections in mice, at dose 13 mg/kg, administered subcutaneously; format: functional; settings: route subcutaneous; outline: as §1
# Mus musculus [5] = test: Antitrypanosomal activity was evaluated against Trypanosoma rhodesiense infections in mice, at dose 1.6 mg/kg, administered subcutaneously; Cures; format: functional; settings: route subcutaneous; outline: as §1
# Mus musculus [6] = test: (§5) Antitrypanosomal activity was evaluated against Trypanosoma rhodesiense infections in mice, at dose 212 mg/kg, administered subcutaneously; format: functional; settings: route subcutaneous; outline: as §1
# Mus musculus [7] = test: Antitrypanosomal activity was evaluated against Trypanosoma rhodesiense infections in mice, at dose 3.3 mg/kg, administered subcutaneously; Cures; format: functional; settings: route subcutaneous; outline: as §1
# [8] = test system: Trypanosoma brucei rhodesiense; test: Antitrypanosomal activity was evaluated against Trypanosoma rhodesiense infections in mice, at dose 1.6 mg/kg, administered subcutaneously; format: functional; settings: route subcutaneous; outline: as §3
# Mus musculus [9] = test: (§6) Antitrypanosomal activity was evaluated against Trypanosoma rhodesiense infections in mice, at dose 53 mg/kg, administered subcutaneously; format: functional; settings: route subcutaneous; outline: as §1
# [10] = test system: Trypanosoma brucei rhodesiense; test: Antitrypanosomal activity was evaluated against Trypanosoma rhodesiense infections in mice, at dose 26 mg/kg, administered subcutaneously; format: functional; settings: route subcutaneous; outline: as §1
# [11] = test system: Trypanosoma brucei rhodesiense; test: Antitrypanosomal activity against Trypanosoma rhodesiense infections in mice, 3.3 mg/kg administered subcutaneously; format: functional; settings: route subcutaneous; outline: as §3
# Mus musculus [12] = test: as §2; format: functional; settings: route subcutaneous; outline: as §1
# [13] = test system: Trypanosoma brucei rhodesiense; test: Antitrypanosomal activity against Trypanosoma rhodesiense infections in mice, 424 mg/kg administered subcutaneously; format: functional; settings: route subcutaneous; outline: as §1
# Mus musculus [14] = test: Antitrypanosomal activity was evaluated against Trypanosoma rhodesiense infections in mice, at dose 13 mg/kg, administered subcutaneously;Cures; format: functional; settings: route subcutaneous; outline: as §1
# Mus musculus [15] = test: Antitrypanosomal activity was evaluated against Trypanosoma rhodesiense infections in mice, at dose 6.6 mg/kg, administered subcutaneously;Cures; format: functional; settings: route subcutaneous; outline: as §1
# [16] = test system: Trypanosoma brucei rhodesiense; test: Anti-trypanosomal activity against Trypanosoma rhodesiense infections in mice, 26 mg/kg administered subcutaneously; format: functional; settings: route subcutaneous; outline: as §3
# Mus musculus [17] = test: Antitrypanosomal activity was evaluated against Trypanosoma rhodesiense infections in mice, at dose 26 mg/kg, administered orally;Toxic; format: functional; settings: in the assay text read “administered subcutaneously” for “administered orally”
# Mus musculus [18] = test: Antitrypanosomal activity was evaluated against Trypanosoma rhodesiense infections in mice, at dose 13 mg/kg, administered subcutaneously;Toxic; format: functional; settings: route subcutaneous; outline: as §1
# Mus musculus [19] = test: Antitrypanosomal activity was evaluated against Trypanosoma rhodesiense infections in mice, at dose 3.3 mg/kg, administered subcutaneously; format: functional; settings: route subcutaneous; outline: as §3
# Mus musculus [20] = test: Antitrypanosomal activity was evaluated against Trypanosoma rhodesiense infections in mice, at dose 53 mg/kg, administered orally; format: functional; settings: route oral
# Mus musculus [21] = test: Antitrypanosomal activity was evaluated against Trypanosoma rhodesiense infections in mice, at dose 6.6 mg/kg, administered subcutaneously; format: functional; settings: route subcutaneous; outline: as §3
# Mus musculus [22] = test: Antitrypanosomal activity was evaluated against Trypanosoma rhodesiense infections in mice, at dose 6.6 mg/kg, administered subcutaneously;Toxic; format: functional; settings: route subcutaneous; outline: as §1
# Mus musculus [23] = test: Antitrypanosomal activity was evaluated against Trypanosoma rhodesiense infections in mice, at dose 26 mg/kg, administered orally; format: functional; settings: route oral
# Mus musculus [24] = test: (§7) Antitrypanosomal activity was evaluated against Trypanosoma rhodesiense infections in mice, at dose 424 mg/kg, administered orally; format: functional; settings: route oral
# Mus musculus [25] = test: Antitrypanosomal activity was evaluated against Trypanosoma rhodesiense infections in mice, at dose 106 mg/kg, administered orally; format: functional; settings: route oral
# Mus musculus [26] = test: Antitrypanosomal activity was evaluated against Trypanosoma rhodesiense infections in mice, at dose 212 mg/kg, administered orally; format: functional; settings: route oral
# Mus musculus [27] = test: Antitrypanosomal activity was evaluated against Trypanosoma rhodesiense infections in mice, at dose 424 mg/kg, administered subcutaneously;Cures; format: functional; settings: route subcutaneous; outline: as §1
# Mus musculus [28] = test: Antitrypanosomal activity was evaluated against Trypanosoma rhodesiense infections in mice, at dose 0.8mg/kg, administered subcutaneously
# Mus musculus [29] = test: Antitrypanosomal activity was evaluated against Trypanosoma rhodesiense infections in mice, at dose 106 mg/kg, administered subcutaneously; Cures; format: functional; settings: route subcutaneous; outline: as §1
# Mus musculus [30] = test: Antitrypanosomal activity was evaluated against Trypanosoma rhodesiense infections in mice, at dose 212 mg/kg, administered subcutaneously;Cures; format: functional; settings: route subcutaneous; outline: as §1
# Mus musculus [31] = test: Antitrypanosomal activity was evaluated against Trypanosoma rhodesiense infections in mice, at dose 53 mg/kg, administered subcutaneously;Cures; format: functional; settings: route subcutaneous; outline: as §1
# Mus musculus [32] = test: Antitrypanosomal activity was evaluated against Trypanosoma rhodesiense infections in mice, at dose 26 mg/kg, administered subcutaneously;Cures; format: functional; settings: route subcutaneous; outline: as §1
# Mus musculus [33] = test: as §5; format: functional; settings: route subcutaneous; outline: as §3; remark: listed apart in the source
# [34] = test system: Trypanosoma brucei rhodesiense; test: as §6; format: functional; settings: route subcutaneous; outline: as §3
# Mus musculus [35] = test: Antitrypanosomal activity was evaluated against Trypanosoma rhodesiense infections in mice, at dose 424 mg/kg, administered subcutaneously;Toxic; format: functional; settings: route subcutaneous; outline: as §1
# [36] = test system: Trypanosoma brucei rhodesiense; test: Antitrypanosomal activity was evaluated against Trypanosoma rhodesiense infections in mice, at dose 424 mg/kg, administered subcutaneously; format: functional; settings: route subcutaneous; outline: as §3
# Mus musculus [37] = test: (§8) Antitrypanosomal activity was evaluated against Trypanosoma rhodesiense infections in mice, at dose 26 mg/kg, administered orally; Cures; format: functional
# Outline: (§9)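 Oral dosing of IUR/HA Swiss mice (six weeks old, 30-32 g) infected i.p. with Wellcome CT strain T. rhodesiense, with five mice per dose level. Survival was followed for 30 days. Deaths before day 4 were counted as toxic and 30-day survivors as cured. ΔMST is the difference in mean survival time between treated and control mice.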
# Mus musculus [38] = test: Antitrypanosomal activity was evaluated against Trypanosoma rhodesiense infections in mice, at dose 212 mg/kg, administered subcutaneously; Cures; format: functional; settings: route subcutaneous; outline: as §1
# [39] = test system: Trypanosoma brucei rhodesiense; test: as §5; format: functional; settings: route subcutaneous; outline: as §3
# Mus musculus [40] = test: Antitrypanosomal activity was evaluated against Trypanosoma rhodesiense infections in mice, at dose 106 mg/kg, administered orally; Cures; format: functional; outline: as §9
# Mus musculus [41] = test: Antitrypanosomal activity was evaluated against Trypanosoma rhodesiense infections in mice, at dose 424 mg/kg, administered orally; Cures; format: functional; outline: as §9
# Mus musculus [42] = test: as §8; format: functional; remark: listed apart in the source
# Mus musculus [43] = test: as §7; format: functional; settings: route oral, 424 mg/kg; outline: as §9
# Mus musculus [44] = test: as §4; format: functional; settings: route subcutaneous; outline: as §3; remark: listed apart in the source
# Mus musculus [45] = test: Antitrypanosomal activity was evaluated against Trypanosoma rhodesiense infections in mice, at dose 13mg/kg, administered subcutaneously; format: functional; outline: as §3
# Mus musculus [46] = test: Antitrypanosomal activity was evaluated against Trypanosoma rhodesiense infections in mice, at dose 106 mg/kg, administered subcutaneously;cures; format: functional; settings: route subcutaneous; outline: as §1
# Mus musculus [47] = test: Antitrypanosomal activity was evaluated against Trypanosoma rhodesiense infections in mice, at dose 26 mg/kg, administered subcutaneously;cures; format: functional; settings: route subcutaneous; outline: as §1
# [48] = test system: Trypanosoma brucei rhodesiense; test: Antitrypanosomal activity against Trypanosoma rhodesiense infections in mice, 106 mg/kg administered subcutaneously; format: functional; settings: route subcutaneous; outline: as §3
# Mus musculus [49] = test: Antitrypanosomal activity was evaluated against Trypanosoma rhodesiense infections in mice, at dose 212 mg/kg, administered subcutaneously;Toxic; format: functional; settings: route subcutaneous; outline: as §1
smiles,measurement,setting,value
CC1(C)N=C(N)N=C(N)N1c1ccc(-c2ccc(N3C(N)=NC(N)=NC3(C)C)cc2)cc1.Cl.Cl,Cures,Mus musculus [1],4
same,Toxic,[2],5
same,Delta MST,[3],7.8 days
same,Toxic,Mus musculus [4],5
same,Cures,Mus musculus [5],1
same,Toxic,Mus musculus [6],5
same,Cures,Mus musculus [7],1
same,Delta MST,[8],3.7 days
same,Toxic,Mus musculus [9],5
same,Toxic,[10],5
same,Delta MST,[11],9.2 days
CC1(C)N=C(N)N=C(N)N1c1ccc(Oc2ccc(N3C(N)=NC(N)=NC3(C)C)cc2)cc1.Cl.Cl,Toxic,Mus musculus [12],5
same,Delta MST,[3],5.3 days
same,Toxic,[13],5
same,Cures,Mus musculus [14],2
same,Cures,Mus musculus [15],1
same,Delta MST,[11],4.2 days
same,Delta MST,[16],5 days
CC1(C)N=C(N)N=C(N)N1c1ccc(CCc2cccc(N3C(N)=NC(N)=NC3(C)C)c2)cc1.Cl.Cl,Toxic,Mus musculus [17],5
same,Toxic,Mus musculus [18],1
same,Delta MST,Mus musculus [19],1 days
same,Delta MST,Mus musculus [20],0.2 days
same,Delta MST,Mus musculus [21],1.7 days
same,Toxic,Mus musculus [22],1
same,Delta MST,Mus musculus [23],0 days
same,Delta MST,Mus musculus [24],3.7 days
same,Delta MST,Mus musculus [25],0.4 days
same,Delta MST,Mus musculus [26],1.8 days
same,Cures,Mus musculus [27],1
same,Cures,Mus musculus [15],1
CC1(C)N=C(N)N=C(N)N1c1cccc(NC(=O)Nc2cccc(N3C(N)=NC(N)=NC3(C)C)c2)c1.Cl.Cl,Toxic,[2],5
same,Delta MST,[3],0 days
same,Toxic,Mus musculus [18],3
same,Toxic,[13],5
same,Delta MST,[8],0 days
same,Delta MST,Mus musculus [28],0.2 days
same,Toxic,[10],5
same,Delta MST,[11],0 days
CC1(C)N=C(N)N=C(N)N1c1ccc(CCc2ccc(N3C(N)=NC(N)=NC3(C)C)cc2)cc1.Cl.Cl,Cures,Mus musculus [29],5
same,Cures,Mus musculus [30],3
same,Cures,Mus musculus [31],4
same,Cures,Mus musculus [32],4
same,Delta MST,Mus musculus [21],3.4 days
same,Delta MST,Mus musculus [33],3.8 days
same,Delta MST,[34],7.8 days
same,Cures,Mus musculus [14],4
same,Delta MST,[11],3.2 days
same,Toxic,Mus musculus [35],3
same,Delta MST,[36],0.2 days
same,Delta MST,[16],7.7 days
CC1(C)N=C(N)N=C(N)N1c1ccc(/N=N/c2ccc(N3C(N)=NC(N)=NC3(C)C)cc2)cc1.Cl.Cl,Delta MST,[3],1 days
same,Cures,Mus musculus [37],4 and 5
same,Cures,Mus musculus [38],4
same,Delta MST,[39],0.9 days
same,Delta MST,Mus musculus [23],1 days
same,Cures,Mus musculus [40],4 and 5
same,Cures,Mus musculus [41],4
same,Delta MST,Mus musculus [24],0.1 days
same,Delta MST,[8],0 days
same,Delta MST,Mus musculus [25],5.9 days
same,Delta MST,Mus musculus [42],1.9 days
same,Toxic,Mus musculus [43],2 and 1
same,Delta MST,Mus musculus [44],1.6 days
same,Delta MST,[11],0.2 days
CC1(C)N=C(N)N=C(N)N1c1ccc(C(c2ccc(N3C(N)=NC(N)=NC3(C)C)cc2)c2ccc(N3C(N)=NC(N)=NC3(C)C)cc2)cc1.Cl.Cl,Toxic,[2],5
same,Delta MST,Mus musculus [19],-0.1 days
same,Delta MST,Mus musculus [21],-0.1 days
same,Delta MST,Mus musculus [45],0.1 days
same,Toxic,[13],5
same,Delta MST,[8],0.1 days
same,Toxic,[10],5
Cl.Cl.N=C(N)NC(=N)Nc1ccc(CCc2ccc(NC(=N)N=C(N)N)cc2)cc1,Cures,Mus musculus [30],2
same,Cures,Mus musculus [46],3
same,Cures,Mus musculus [47],1
same,Delta MST,[39],12 days
same,Delta MST,[48],8 days
same,Toxic,Mus musculus [49],2
same,Toxic,[13],5
same,Delta MST,[34],1.4 days
same,Delta MST,[16],3 days
